Experimental data as given in paper PMC6308033 (Molecular Metabolism, 2018).

What was measured:
[1] = human serum; cited from earlier work
[2] = system: blood–brain barrier; conditions: cited from earlier work; for Direction and saturability of BBB transport: mouse brain, brain-to-blood and blood-to-brain
[3] = system: blood–brain barrier of WT and Ghsr null mice; test: Multiple-time regression analysis of blood-to-brain influx; assay type: in vivo, mouse; conditions: for Vi, initial volume of distribution in brain (vascular binding): WT mice, whole brain, y-intercept of B/S ratio vs exposure time, mean ± SEM
Method in brief: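 Male and female mice (3–6 months) were anaesthetised with 0.15 mL 40% urethane i.p. They received 1 × 10^6 cpm (~20 ng) 125I-labelled peptide plus 5 × 10^5 cpm 99mTc-albumin via jugular vein, in 0.2 mL 1% BSA/lactated Ringer's. Carotid blood was taken at 1–10 min, and serum and brain were gamma-counted. Brain/serum ratios (μL/g) were plotted against exposure time (Patlak): the slope gave Ki and the intercept gave Vi.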

[4] = system: brain endothelial cell (capillary vs parenchyma); test: Capillary depletion: complete transfer across the brain endothelial cell; assay type: in vivo, mouse; conditions: 10 min after IV injection, n = 3
Method in brief: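 Urethane-anaesthetised male and female mice (3–6 months) received a 0.2 mL IV injection of 1 × 10^6 cpm 125I-labelled test peptide plus 5 × 10^5 cpm 99mTc-albumin in 1% BSA/lactated Ringer's. Brain was homogenised and spun at 5400 g for 15 min at 4 °C. The capillary pellet was separated from the parenchymal supernatant, and the parenchyma was vascular-corrected using 99mTc-albumin. Ratios were (cpm/g tissue)/(cpm/μL serum).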

Row | Capillary/serum ratio [4] | Transport rate relative to the other three ghrelin forms ([3]; BBB transport rate in mice, hDAG vs mDAG, hAG, mAG) | Substance | Half-life [1] | Degradation of AG into DAG ([2]; same time frame (10 min)) | Vi, initial volume of distribution in brain (vascular binding) [3] | Direction and saturability of BBB transport [2]
1 |  |  | acyl ghrelin [AG] | ~10 min | not degraded into DAG |  | 
2 |  |  | human AG [hAG] |  |  | 1.192 ± 0.57 µL/g | bidirectional and saturable manner
3 | 1.0 ± 0.30 µL/g | approximately three times faster | human DAG [hDAG] |  |  | 1.775 ± 0.81 µL/g | 
4 |  |  | mouse AG [mAG] |  |  | 2.847 ± 0.57 µL/g | bidirectional and saturable manner
5 |  |  | mouse DAG [mDAG] |  |  | 2.265 ± 0.75 µL/g | unidirectionally and in an unsaturable manner
